# Measurements reported in PMC6057249 (The Indian Journal of Medical Research, 2018).
# Several values for one entry are separate records, joined by “and”; a condition that tells them apart may be missing. Equal entries are not always repeated. Where two headings read alike, the source gives them in different places. Bridge positions count the residues as written; N and C are the ends. Square brackets hold non-standard residues; d marks the D form. Peptide text beside a SMILES is read from it. * marks the point of attachment. X1 = CC[C@H](C)CCCCC(=O)*; Dab = NCC[C@H](N)C(=O)O
# Columns and labels:
# Acinetobacter baumannii = experiment: MIC for colistin by E-test; format: cell-based; details: isolate of the individual patient
# Summary of the method: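 Organisms came from positive cultures of ICU patients with MDR Gram-negative bloodstream infection and were identified and susceptibility-tested. Colistin MIC for each patient's isolate was determined by E-test per the manufacturer's instructions.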
# [1] = test system: MDR Gram-negative infections; experiment: Bacteriological profile and clinical outcome of patients on colistin monotherapy; format: in vivo, human; details: 1-2 MU i.v. every 8 h
# Summary of the method: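 ICU patients >12 yr with normal renal function and bloodstream infection by an MDR Gram-negative organism susceptible only to colistin. They received colistin monotherapy as CMS by 1-h i.v. infusion every 8 h, without a loading dose, for […]. Follow-up cultures were taken. Exclusions were expected survival <72 h, pregnancy, burns >20% of body surface, and cystic fibrosis.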
# [2] = format: in vivo, human; details: for AUC after 5th dose: individual patients, steady state, plasma, AUC0-8; for average steady-state concentration (Css, avg) of formed colistin, median: six patients receiving 2 MU q8h, no loading dose
# Summary of the method: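 CMS was given by 1-h i.v. infusion every 8 h. Heparinized venous blood was drawn pre-dose, at end of infusion, then 30 min and 1.5, 2, 4, 6, 8 h after dose 1 and dose 5 (steady state). Plasma (200 μl) was stored at −80°C. CMS was acid-hydrolysed (5% formic acid, 30 min), and colistin A+B were quantified by UHPLC-MS/SRM against a reserpine internal standard. Values are total colistin, with outliers omitted.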
# [3] = cited from earlier work
# [4] = stored plasma samples; to be estimated within four months; ref [17]; cited from earlier work
Compound,MIC (Acinetobacter baumannii) [mg/L],follow up cultures ([1]; all nine patients),patients who did not survive ([1]; nine patients) [per cent],"terminal half-life, range ([2]; 2 MU i.v. every 8 h, after 1st dose) [h]","terminal half-life, range ([2]; 2 MU i.v. every 8 h, after 5th dose) [h]",AUC after 5th dose ([2]; 1 MU i.v. every 8 h),AUC after 5th dose ([2]; 2 MU i.v. every 8 h),Vd for a majority of patients ([2]; patients of this study),"average steady-state concentration (Css, avg) of formed colistin, median ([2]; after 1st dose) [mg/L]","average steady-state concentration (Css, avg) of formed colistin, median ([2]; after 5th dose) [mg/L]","apparent terminal t1/2 ([3]; 2 MU dosage regimen, ref Imberti et al [10]) [h]","t1/2 ([3]; after 2.8 MU dosage, ref Markou et al [11]) [h]","Vd ([3]; cystic fibrosis patients, single dose, ref [17])","Vd ([3]; cystic fibrosis patients, steady state, ref [17])","Vd ([3]; other Indian study, after both the single dose and at steady state, ref [7])","Vd ([3]; other studies, ref [10]) [L/kg]",stability in stored samples (conversion of CMS to colistin) [4]
CC[C@H](C)CCCCC(=O)N[C@@H](CCN)C(=O)N[C@H](C(=O)N[C@@H](CCN)C(=O)N[C@H]1CCNC(=O)[C@H]([C@@H](C)O)NC(=O)[C@H](CCN)NC(=O)[C@H](CCN)NC(=O)[C@H](CC(C)C)NC(=O)[C@@H](CC(C)C)NC(=O)[C@H](CCN)NC1=O)[C@@H](C)O [colistin] (X1-[Dab]T[Dab][Dab][Dab][dL]L[Dab][Dab]T; lactam 4-C),0.125,sterile,30,4.7 to 9.84,2.72 to 8.5,5.4 mg·h/L and 8.5 mg·h/L and 3.5 mg·h/L,15.8 mg·h/L and 6.0 mg·h/L and 4.4 mg·h/L,more than 1.0 l/kg,0.57,0.72,5.9 ± 2.6,7.4 ± 1.7,0.09 (0.02) l/kg,0.09 (0.03) l/kg,0.3 (0.2-0.5) l/kg,1.5 ± 1.1,
colistin methanesulphonate [CMS],,,,,,,,,,,,,,,,,unstable
